{"source": "paper PMC3005096", "about": "(Steroids, 2010)", "key": {"[1]": {"test_system": "HaCaT keratinocytes", "assay": "Proliferation of HaCaT keratinocytes", "format": "cell-based, human", "details": "for EC50: read-out: EC50, inhibition of proliferation"}, "[2]": {"test_system": "SKMEL-188 cells", "assay": "[3H]-thymidine incorporation", "format": "cell-based, human", "details": "SKMEL-188, 72 h, [3H]-thymidine last 4 h", "in_short": "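SKMEL-188 cells were grown in Ham's F-10 with 5% charcoal-treated FBS and synchronized at G0/G1 in serum-free medium. Compounds were added in fresh medium with 5% charcoal-treated FBS for 72 h. [3H]-thymidine (88.0 Ci/mmol) was present at 0.5 μCi/ml final for the last 4 h. Cells were precipitated with 10% TCA and counted by liquid scintillation. Mean ± SD, n=4; one-way ANOVA and t-test.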"}, "[3]": {"molecular_target": "T1, VDR-EGFP fusion protein (Homo sapiens, UniProt P11473)", "T1 sequence (P11473 1-427)": "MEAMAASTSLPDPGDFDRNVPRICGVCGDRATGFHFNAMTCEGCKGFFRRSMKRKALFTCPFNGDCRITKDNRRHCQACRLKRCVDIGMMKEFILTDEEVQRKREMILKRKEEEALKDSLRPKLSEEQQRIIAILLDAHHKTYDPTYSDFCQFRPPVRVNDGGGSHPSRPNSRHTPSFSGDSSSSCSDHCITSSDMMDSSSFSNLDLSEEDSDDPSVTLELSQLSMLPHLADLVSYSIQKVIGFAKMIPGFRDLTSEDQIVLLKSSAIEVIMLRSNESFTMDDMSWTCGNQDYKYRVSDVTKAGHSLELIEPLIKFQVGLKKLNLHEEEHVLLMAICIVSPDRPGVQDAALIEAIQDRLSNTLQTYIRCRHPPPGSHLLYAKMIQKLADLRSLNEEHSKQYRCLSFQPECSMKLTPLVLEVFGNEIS", "assay": "VDR translocation into the nucleus", "format": "cell-based", "details": "SKMEL-188 transduced with pLenti-CMV-VDR-EGFP, 10 nM, 90 min", "in_short": "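SKMEL-188 cells were stably transduced with a lentiviral CMV-driven VDR-EGFP fusion construct (10 MOI, 6 μg/ml polybrene). They were exposed to compound for 90 min, fixed in 4% paraformaldehyde, mounted and examined by fluorescence microscopy. In at least 10 fields, cells with fluorescent nuclei were counted and expressed as % of total cells. Student's t-test.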"}, "[4]": {"test_system": "melanoma SKMEL-188", "assay": "Colony forming assay", "format": "cell-based, human", "details": "SKMEL-188, 0.1, 10 and 1000 nM, 6-10 days", "in_short": "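SKMEL-188 cells were plated at 500 cells/well in 12-well plates in F10 medium with charcoal-stripped FBS and antibiotic-antimycotic, at 37°C in 5% CO2. They were treated at 0.1, 10 and 1000 nM, with matched ethanol dilution as vehicle control, and grown 6–10 days. Colonies were stained with 0.1% […], then counted and sized from photographs. CFU = colonies/cells plated ×100. Mean ± SEM, n=3 or 4.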"}, "[5]": {"test_system": "AbC1 cell line derived from Bomirski hamster melanoma", "assay": "[3H]-thymidine incorporation", "format": "cell-based"}}, "note": "Where two headings read alike, the source gives them in different places.", "data": [{"smiles": "C=C1/C(=C\\C=C2/CCC[C@]3(C)[C@@H]([C@H](C)CCCC(C)(C)O)CC[C@@H]23)C[C@@H](O)C[C@@H]1O", "note": "[1,25(OH)2D3, reference compound]", "values": [{"measurement": "EC50", "setting": "[1]; Homo sapiens", "result": 0.18, "unit": "µM"}]}, {"smiles": "C[C@]12CC[C@H]3C(=CC=C4C[C@@H](O)CC[C@@]43C)[C@@H]1CC[C@@H]2C(=O)CO", "note": "[21(OH)7DHP, 3β, 21-Dihydroxypregna-5,7-dien-20-one]", "values": [{"measurement": "inhibition of DNA synthesis", "setting": "[2]", "result": "inhibited DNA synthesis"}, {"measurement": "translocation of VDR-GFP fusion protein into the nucleus", "setting": "[3]", "result": "induced translocation"}, {"measurement": "effect on proliferation of HaCaT cells", "setting": "[1]", "result": "no effect"}, {"measurement": "EC50", "setting": "[1]; Homo sapiens", "result": "> 1", "unit": "µM"}]}, {"smiles": "C=C1CC[C@H](O)C/C1=C/C=C1\\CCC[C@]2(C)[C@@H](C(=O)CO)CC[C@@H]12", "note": "[21(OH)pD, (5Z,7E)-3β,21-Dihydroxy-9,10-secopregna-5,7,10(19)-trien-20-one]", "values": [{"measurement": "inhibition of DNA synthesis", "setting": "[2]", "result": "inhibited DNA synthesis"}, {"measurement": "inhibition of colony formation", "setting": "[4]", "result": "best inhibition"}, {"measurement": "translocation of VDR-GFP fusion protein into the nucleus", "setting": "[3]", "result": "efficient translocation"}, {"measurement": "EC50", "setting": "[1]", "result": 0.04, "unit": "µM"}]}, {"smiles": "C[C@]12CC[C@@H]3C(=CC=C4C[C@@H](O)CC[C@]43C)[C@@H]1CC[C@@H]2C(=O)CO", "note": "[21(OH)pL, 3β,21-Dihydroxy-9β,10α-pregna-5,7-dien-20-one]", "values": [{"measurement": "inhibition of DNA synthesis", "setting": "[2]", "result": "highest inhibitory potency"}, {"measurement": "inhibition of colony formation", "setting": "[4]", "result": "less potent inhibitory effect"}, {"measurement": "inhibition of DNA synthesis", "setting": "[5]", "result": "efficiently inhibited DNA synthesis"}, {"measurement": "translocation of VDR-GFP fusion protein into the nucleus", "setting": "[3]", "result": "significantly lower"}, {"measurement": "effect on proliferation of HaCaT cells", "setting": "[1]", "result": "no effect"}, {"measurement": "EC50", "setting": "[1]; Homo sapiens", "result": "> 1", "unit": "µM"}]}]}
